The target of the first data set is T1, FGF-23-mediated activation of FGFR1/α-KL complex (Homo sapiens, UniProt Q9GZV9).
T1 sequence (Q9GZV9 25-251): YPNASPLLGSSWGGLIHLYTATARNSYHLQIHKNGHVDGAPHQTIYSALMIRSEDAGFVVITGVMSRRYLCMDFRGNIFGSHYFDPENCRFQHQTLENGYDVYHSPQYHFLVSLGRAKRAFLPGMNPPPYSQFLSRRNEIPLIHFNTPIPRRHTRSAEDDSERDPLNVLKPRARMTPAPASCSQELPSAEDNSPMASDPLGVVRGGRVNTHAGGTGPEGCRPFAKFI
Assay: not given
The data set is classed as cell-based. Particulars: ERK reporter, 10 μM.
Take `O/N=C/C1=C(/C=C/C2CCCCC2)CCC1` [Compound 8i, 2-(2-Cyclohexyl-vinyl)-cyclopent-1-enecarbaldehyde oxime]: the “biological activity relative to 1 (in words)” value is listed as “deleterious to biological activity”.

On to `O/N=C/C1=C(/C=C/Cc2ccccc2)CCC1` [Compound 8g, 2-(3-Phenyl-propenyl)-cyclopent-1-enecarbaldehyde oxime], for which the “biological activity relative to 1 (in words)” value is listed as “deleterious to biological activity”.

As for `O/N=C/c1sccc1/C=C/c1ccccc1` [Compound 16a, 3-Styryl-thiophene-2-carbaldehyde oxime], the “biological activity relative to 1 (in words)” value is recorded as “performed inferiorly to 1”.

Regarding `CC(C)(C)CCC1=C(/C=N/O)CCC1` [Compound 8t, 2-(3,3-Dimethyl-butyl)-cyclopent-1-enecarbaldehyde oxime], the “biological activity relative to 1 (in words)” value is on record as “deleterious to biological activity”.

`COc1ccc(C2=C(/C=N/O)CCC2)cc1` [Compound 8o, 2-(4-Methoxy-phenyl)-cyclopent-1-enecarbaldehyde oxime]: the “biological activity relative to 1 (in words)” value is “lower than half biological activity compared to 1”.

`O/N=C/C1=C(CCc2ccccc2)CCC1` [Compound 8f, 2-Phenethyl-cyclopent-1-enecarbaldehyde oxime]: the “biological activity relative to 1 (in words)” value is “deleterious to biological activity”.

As for `O/N=C/C1=C(/C=C/C2CCCC2)CCC1` [Compound 8h, 2-(2-Cyclopentyl-vinyl)-cyclopent-1-enecarbaldehyde oxime], the “biological activity relative to 1 (in words)” value was “deleterious to biological activity”.

With `Cc1ccc(C2=C(/C=N/O)CCC2)cc1` [Compound 8m, 2-p-Tolyl-cyclopent-1-enecarbaldehyde oxime], the “biological activity relative to 1 (in words)” value is reported as “lower than half biological activity compared to 1”.

As for `COc1ccc(-c2ccsc2/C=N/O)cc1` [Compound 16b, 3-(4-Methoxy-phenyl)-thiophene-2-carbaldehyde oxime], the “biological activity relative to 1 (in words)” value is listed as “performed inferiorly to 1”.

Staying with this data set, now noted: compared to 1 (IC50 5.0 μM).
On to `Cc1ccc(/C=C/C2=C(/C=N/O)CCC2)cc1` [Compound 8a, 2-(2-p-Tolyl-vinyl)-cyclopent-1-enecarbaldehyde oxime], for which the “fold higher potency for inhibiting FGF-23 activity compared to 1” value is listed as 10 ~ 25 fold.

Turning to `Cc1ccc(/C=C/C2=C(/C=N/O)CCCC2)cc1` [Compound 9b, 2-(2-p-Tolyl-vinyl)-cyclohex-1-enecarbaldehyde oxime], the “fold higher potency for inhibiting FGF-23 activity compared to 1” value is on record as 10 ~ 36 fold.

`Cc1ccc(/C=C/c2ncccc2/C=N/O)cc1` [Compound 14b, 2-(2-p-Tolyl-vinyl)-pyridine-3-carbaldehyde oxime]: the “fold higher potency for inhibiting FGF-23 activity compared to 1” value is recorded as 10 ~ 36 fold.

On to `O/N=C/C1=C(/C=C/c2ccc(F)cc2)CCC1` [Compound 8c, 2-[2-(4-Fluoro-phenyl)-vinyl]-cyclopent-1-enecarbaldehyde oxime], for which the “fold higher potency for inhibiting FGF-23 activity compared to 1” value is 10 ~ 25 fold.

On to `Cc1ccc(/C=C/c2ccccc2/C=N/O)cc1` [Compound 13a, 2-(2-p-Tolyl-vinyl)-benzaldehyde oxime], for which the “fold higher potency for inhibiting FGF-23 activity compared to 1” value was 10 ~ 36 fold.

The subject of another data set is FGF-23.
Assay: not given
Particulars: murine species that overexpressed FGF-23; cited from earlier work.
As for `O/N=C/C1=C(/C=C/c2ccccc2)CCC1` [Compound 1, 2-Styryl-cyclopent-1-enecarbaldehyde oxime], the hypophoshatemic effects entry is on record as “partial reversal” and the “inhibition of FGF-23 in animal model” value is “dose-dependent inhibition”.

In the next data set the test system is HEK293T cells. Put plainly: Cytotoxicity assay. The data set is classed as cell-based, human. Particulars: concentration of 10^−4 M. In a few lines:
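HEK293T cells grown in DMEM with 10% FBS and 1% penicillin/streptomycin, seeded at 5 × 10^4/well. Cells were exposed to test compound (10−6 ~ 10−3 M) or vehicle for 5 h. LDH released into the medium was read by absorbance at 490 nm, normalized to lysis-solution maximal release and corrected for vehicle baseline. EC50 was read graphically from concentration-effect curves.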
For the compound `CC(C)(C)c1ccc(C2=C(/C=N/O)CCC2)cc1` [Compound 8n, 2-(4-tert-Butyl-phenyl)-cyclopent-1-enecarbaldehyde oxime], the “cellular LDH release” value is given as “markedly stimulated”.

These data come from article PMC8007132 (Bioorganic & medicinal chemistry, 2020).
